TRPC4 agonist – activators of mouse TRPC4 channel; Q9QUQ5; HEK293 TRPC4beta/mu-opioid, Fluo4 calcium fluorescence; stronger effect = higher value; B-score at 10 µM; hit rate 0.49% among 310,000;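 active = B-score above 5 SD of library B-scores, and initial fluorescence ratio not above library mean plus 5 SD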;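 note: positive B-score marks a calcium rise read as TRPC4 activation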
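Test system: HEK293 cells stably co-expressing mouse TRPC4beta and mu-opioid receptor | Schedule: Fluo4 dye loading 45 min at room temperature, 110 s recording | Measured by: Kinetic Fluo4 calcium fluorescence, 5 s baseline at 1 Hz | Evaluation: B score of integrated ratio | Controls: Buffer (low) and maximal DAMGO (high)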
TRPC6 inh – mouse TRPC6 channel inhibition; hit rate 1.1% among 310,000; Q61143; HEK293-TRPC6, membrane potential dye, ACh-evoked depolarization; stronger effect = lower value; B-score at 10 µM;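 active = B-score under library mean minus 3 SD, initial fluorescence not abnormally high, positive integrated signal ratio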;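 note: B-score derived from integrated fluorescence ratio over the kinetic read; more negative B-score means stronger inhibition of depolarization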
TRPC4 potent – allosterically enhances the mouse TRPC4 cation channel; B-score at 10 µM; HEK293 TRPC4beta/mu-opioid, DAMGO EC20, Fluo-4 Ca2+ flux; stronger effect = higher value; Q9QUQ5; hit rate 0.42% among 310,000;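 active = B-score of calcium response area above 5 SD of library B-scores, with initial fluorescence ratio within 5 SD of library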;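 note: B-score of integrated fluorescence ratio over time as area under calcium response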
TRPC4 block – TRPC4 (mouse) channel inhibition. Q9QUQ5. HEK293 TRPC4beta/mu-opioid, DAMGO-evoked Fluo4 calcium flux; stronger effect = lower value. hit rate 0.39% among 300,000. AID 2247. B-score at 10 µM;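 active = B-score over 3 SD under the library average, no early fluorescence shift, positive overall ratio signal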
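Assay system: HEK293 cells with stable TRPC4beta plus mu-opioid receptor expression; Probe or stimulus: DAMGO in two steps, submaximal then maximal; Dosing: single-point compound dosing; Measured by: Fluo4 calcium-dye fluorescence, kinetic read; Read-out basis: B score from integrated Fluo4 fluorescence ratio.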
TRPC6 activator – mouse TRPC6 channel activation; hit rate 0.13% among 310,000; HEK293-TRPC6 membrane potential dye fluorescence; stronger effect = higher value; Q61143; B-score at 10 µM; AID 2550;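 active = B-score of the integrated fluorescence ratio above library mean plus 3 SD, and starting fluorescence ratio within library mean plus 5 SD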;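 note: higher score means more depolarization so channel activation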
Kir21 inh – inhibitors of mouse Kir2.1 inward-rectifier potassium channel; hit rate 0.85% among 310,000; AID 1672; B-score at 10 µM; HEK293-Kir2.1, FluxOR thallium flux fluorescence; stronger effect = lower value;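 active = fluorescence ratio B-score at or below minus 3 SD of library scores, with starting-brightness B-score within 2 SD, cut at about -4.2 in these data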;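 note: channel flux triggered by added potassium and thallium sulfate stimulus; B-score of peak minus minimum fluorescence over baseline after thallium stimulus; more negative B-score means stronger Kir2.1 block with less thallium influx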
Target sequence (P35561 whole entry, looked up): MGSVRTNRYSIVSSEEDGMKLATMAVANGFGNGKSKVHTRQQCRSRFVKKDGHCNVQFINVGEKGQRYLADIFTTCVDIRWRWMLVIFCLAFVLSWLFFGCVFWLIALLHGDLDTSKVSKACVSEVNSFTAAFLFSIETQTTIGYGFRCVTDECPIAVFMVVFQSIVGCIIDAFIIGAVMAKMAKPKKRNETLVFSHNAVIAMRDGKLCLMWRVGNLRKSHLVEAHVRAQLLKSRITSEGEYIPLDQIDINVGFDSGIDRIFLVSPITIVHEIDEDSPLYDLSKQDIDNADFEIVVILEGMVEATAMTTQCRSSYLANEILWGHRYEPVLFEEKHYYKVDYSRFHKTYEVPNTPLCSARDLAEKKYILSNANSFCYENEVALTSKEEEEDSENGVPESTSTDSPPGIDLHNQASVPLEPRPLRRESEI
* = called active by the depositor; i = inactive. Rows were chosen to be rich in hits. Some 2.9% of all compounds tested hit in one or more screens of this group.

SMILES	TRPC4 agonist	TRPC6 inh	TRPC4 potent	TRPC4 block	TRPC6 activator	Kir21 inh
Cc1ccc(S(=O)(=O)N2CCOC23CCN(S(=O)(=O)c2c(C)cc(C)cc2C)CC3)cc1	i	i	i	i	i	0.15
CC1CC(C)CN(CCCNC(=O)c2csc3c2CCCC3)C1 (configuration not stated)	82*	i	i	i	i	-0.12
CCCCN(C(=O)COc1ccc(C)cc1OC)c1c(N)n(CCC)c(=O)[nH]c1=O	i	i	i	i	i	-0.26
CCC(C(=O)Nc1cccnc1)n1c(=O)[nH]c2ccccc2c1=O (configuration not stated)	i	i	i	i	i	0.44
O=C(NC1=NCCS1)c1ccc(Cl)c(S(=O)(=O)N2CCOCC2)c1	i	i	i	i	i	0.77
Cc1cccc(CN2CCC(C(=O)Nc3cccc(-c4cccc(F)c4)c3)CC2)n1	i	i	i	i	i	-5.1*
CCOC(=O)c1c(NC(=O)Cc2ccccc2)sc2c1CCN(C)C2	i	i	i	i	i	-2.8
CN1CCN(NC(=O)Nc2cc(Cl)cc(Cl)c2)CC1	i	i	26*	i	i	1.9
CC(=O)Nc1ccc(S(=O)(=O)NCCC(=O)Nc2cc(C)ccn2)cc1	i	i	i	i	i	0.73
CC(=O)n1c(-c2ccccc2)c(CO)c2ccccc21	i	i	i	i	i	-0.5
COC(=O)C1=C(C)N(Cc2ccccc2)C(=S)N[C@H]1c1cccc(F)c1	i	i	i	-5*	i	-0.04
CC(Oc1ccccc1)C(=O)N(CCC1=CCCCC1)c1c(N)n(Cc2ccccc2)c(=O)[nH]c1=O (configuration not stated)	i	i	i	i	i	0.63
Cc1nc(N2CCN(C)CC2)c2sc(=S)n(-c3ccccc3)c2n1	i	i	i	i	i	-0.8
CC(Sc1nnnn1C)C(=O)NC1CCCc2ccccc21 (configuration not stated)	i	i	i	i	i	-1.3
O=[N+]([O-])c1cccc(-c2nc3ccccc3s/c2=N/O)c1	i	i	i	i	i	-0.62
CCCCn1c(CCC)nc([N+](=O)[O-])c1Sc1ccc(Cl)cn1	i	i	i	i	i	-4.8*
CC(C)n1c(N2CCN(C(=O)Nc3ccccc3)CC2)nc2ccccc21	i	i	i	i	i	-0.66
Clc1ccc(OCCn2ccnc2)c(Br)c1	i	i	21*	i	i	-0.52
CCOC(=O)n1c(=O)n(Cc2ccccc2C)c2ccccc21	i	i	i	i	i	-0.01
COc1cccc(-n2ccnc2SCC(=O)Nc2ccccc2)c1	i	i	i	i	i	-4.9*
CCOC(=O)C1=C(COC(=O)Cc2ccc(Br)cc2)NC(=O)NC1C (configuration not stated)	i	i	i	i	i	-1.2
NC(=S)Nc1ccc(S(=O)(=O)c2ccc(NC(N)=S)cc2)cc1	i	i	i	i	i	0.63
COc1ccc(OCCN2CCOCC2)cc1	i	i	i	i	i	-0.66
Cc1c(C(=O)NC(=S)Nc2ccccc2N2CCCC2)cccc1[N+](=O)[O-]	i	i	13*	i	i	0.09
Cc1ccc(OC(=O)CCC(=O)Nc2ccc(S(=O)(=O)Nc3cc(C)on3)cc2)cc1	i	i	i	i	i	1.4
SMILES	TRPC4 agonist	TRPC6 inh	TRPC4 potent	TRPC4 block	TRPC6 activator	Kir21 inh
CC1=CC(C)(C)N2C(=O)C3(SCC(=O)N3c3ccc(O)cc3)c3cc(C)cc1c32 (configuration not stated)	i	i	10*	i	i	-1.7
CC(C)c1ccccc1OCCCCN1CCCCC1	i	i	i	i	i	-5*
O=C(COC(=O)c1ccco1)NC1CCCC1	i	i	i	i	i	0.01
Oc1c(Br)cc(Br)c(/C=N/n2c(-c3ccccc3)n[nH]c2=S)c1Br	i	i	28*	i	i	1.8
C=CCn1c(COc2ccccc2)nnc1SCc1ccc(C#N)cc1	i	i	i	i	i	-11*
CN(CCc1ccccn1)C(=O)CC1C(=O)NCCN1Cc1ccccc1C(F)(F)F (configuration not stated)	131*	i	i	i	i	0.79
C/C(=N\N=C(N)N)c1ccc(Cl)c(Cl)c1	i	i	i	i	i	-5.3*
CCCCN(C)CCNC(=O)c1ccc(Cn2c(=S)[nH]c3ccc(Br)cc3c2=O)cc1	i	i	25*	i	i	-1.9
NC(=O)c1nsc(C(=O)N(Cc2ccco2)C(C(=O)NC2CCCC2)c2ccc(O)cc2)c1N (configuration not stated)	i	i	i	-5*	i	-0.31
Cc1cc(C)c(C(=O)COC(=O)Cn2c(C)csc2=O)cc1C	i	i	i	i	i	-1.3
COc1ccc(CCn2c(=S)[nH]c3cc(C(=O)N4CCOCC4)ccc3c2=O)cc1OC	i	i	20*	i	i	-1.2
O=C(CC(=O)c1ccccc1O)c1cccc(F)c1	i	i	i	i	i	0.27
Cc1ccc(NC(=O)Cn2c(=O)c3cccn3c3ccccc32)cc1	i	i	i	i	i	0.48
Fc1ccccc1Sc1ccccc1CNC1=NCCN1	i	i	i	-6*	i	-2.5
Cc1ccc2cc(C#N)c(SCC(=O)N3CCCc4ccccc43)nc2c1C	i	i	i	i	i	-0.14
CCN(CC(=O)Nc1ccccc1C(F)(F)F)C(=O)CCOc1ccc(C)cc1	i	i	i	i	i	-1.5
